Results taken from article PMC7029422 (Bioorganic & medicinal chemistry, 2020).
“Also recorded” adds a separate entry of the source.

Assays:
[1] = test system: MDA-MB-435 human melanoma cells; assay: Cytotoxicity against MDA-MB-435 cells; format: cell-based; conditions: MDA-MB-435, 72 h, read-out: IC50 value toward the MDA-MB-435 human melanoma cells
[2] = test system: HT-29 human colon cancer cells; assay: Cytotoxicity against HT-29 cells; format: cell-based; conditions: HT-29, 72 h, read-out: IC50 value toward the HT-29 human colon cancer cells
[3] = test system: OVCAR3 human ovarian cancer cells; assay: Cytotoxicity against OVCAR3 cells; format: cell-based; conditions: OVCAR-3, 72 h, read-out: IC50 value toward the OVCAR3 human ovarian cancer cells
[4] = test system: glucose uptake in H1299 human lung cancer cells; assay: Glucose uptake assay; format: cell-based; conditions: 30 μM, 15 min treatment; WZB117 30 μM as positive control
In short: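 H1299 cells (DMEM, 25 mM glucose, 10% FBS, 37 °C, 5% CO2) in 24-well plates; washed, serum-starved in FBS-free DMEM 1.5 h, then 30 min in glucose-free KRP. Test compound at final 30 μM for 15 min. Uptake then started with 37 MBq/L 2-deoxy-D-[3H]glucose plus 1 mM glucose (final) for 40 min. Stopped with PBS; lysate radioactivity counted by liquid scintillation. Triplicate, three independent experiments; Student's t-test versus vehicle.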

[5] = biological target: Na^+/K^+-ATPase (adenosine 5′-triphosphatase from porcine cerebral cortex); conditions: read-out: Na+/K+-ATPase activity inhibition, IC50; previous investigation; cited from earlier work

SMILES: CO[C@H]1[C@H](O[C@H]2CC[C@]3(C=O)[C@H]4CC[C@]5(C)[C@@H]6CC[C@]5(O[C@H]5OC(=O)C[C@H]56)[C@@H]4CC[C@]3(O)C2)O[C@H](C)[C@H](O)[C@@H]1OC [Compound 3a, (+)-20,22-dihydro-14,21-epoxystrebloside]
- IC50 [1]: > 20 µM

SMILES: CO[C@H]1[C@H](O[C@H]2CC[C@]3(C=O)[C@H]4CC[C@]5(C)[C@@H](C6=CC(=O)OC6)CC[C@]5(O)[C@@H]4CC[C@]3(O)C2)O[C@H](C)[C@H](O)[C@@H]1OC [Compound 3, (+)-strebloside]
- IC50 [2]: 170 nM
- IC50 [3]: 130 nM
- Inhibition of glucose uptake/transport in H1299 cells [4]: did not inhibit glucose uptake; also recorded: did not inhibit glucose transport
- IC50 [5]: 160 nM

SMILES: CC(=O)O[C@H]1C(=O)[C@@]2(C)[C@H]([C@H](OC(=O)c3ccccc3)[C@]3(O)C[C@H](OC(=O)[C@H](O)[C@@H](NC(=O)c4ccccc4)c4ccccc4)C(C)=C1C3(C)C)[C@]1(OC(C)=O)CO[C@@H]1C[C@@H]2O [Paclitaxel, reference compound]
- IC50 [2]: 0.8 nM

SMILES: CO[C@H]1[C@H](O[C@H]2CC[C@]3(C=O)[C@H]4CC[C@]5(C)[C@](O)(C6=CC(=O)OC6)CC[C@]5(O)[C@@H]4CC[C@]3(O)C2)O[C@H](C)[C@H](O)[C@@H]1OC [Compound 1, (3β)-3-[(2,3-di-O-methyl-β-D-fucopyranosyl)oxy]-5β,14β,17β-trihydroxy-19-oxo-17-epi-card-20(22)-enolide]
- IC50 [1]: > 20 µM
